Test results from ChEMBL document CHEMBL1148154, “New secondary metabolites from the marine endophytic fungus Apiospora montagnei” (J Nat Prod, 2004).
≈ marks a conversion by molar mass, not a printed value. Calls of active or inactive are those of the source.

Key:
HM02 = experiment: Cytotoxicity against human HM02 cells at 10 ug/ml; assay type: functional, cell-based
Method in brief: (§1)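 Human tumour lines were HM02 (gastric adenocarcinoma), HepG2 (hepatocellular carcinoma) and MCF7 (breast adenocarcinoma), run following NCI standards. Read-outs were total growth inhibition (TGI) and LC50, defined as a 50% reduction of the initial cell number, in µg/mL. Single-level testing was done at 10 µg/mL.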

HepG2 [1] = experiment: Cytotoxicity against human HepG2 cells at 10 ug/ml; assay type: functional, cell-based; method in brief: as §1
MCF7 [2] = experiment: Cytotoxicity against human MCF7 cells at 10 ug/ml; assay type: functional, cell-based; method in brief: as §1
Priestia megaterium = experiment: Antibacterial activity against Bacillus megaterium at 50 ug/disk by agar diffusion assay; assay type: functional, organism-based
Escherichia coli = experiment: Antibacterial activity against Escherichia coli at 50 ug/disk by agar diffusion assay; assay type: functional, organism-based
Microbotryum violaceum = experiment: Antifungal activity against Microbotryum violaceum at 50 ug/disk by agar diffusion assay; assay type: functional, organism-based
[3] = tested on: Aspergillus pseudoglaucus; experiment: Antifungal activity against Eurotium repens at 50 ug/disk by agar diffusion assay; assay type: functional, organism-based
Mycotypha microspora = experiment: Antifungal activity against Mycotypha microspora at 50 ug/disk by agar diffusion assay; assay type: functional, organism-based
[Chlorella] fusca = Antialgal activity against 'Chlorella' fusca at 50 ug/disk by agar diffusion assay; assay type: functional, organism-based; details: Scenedesmus fuscus
[4] = Cytotoxicity against human HM02 cells; assay type: functional; method in brief: as §1
HepG2 [5] = experiment: Cytotoxicity against human HepG2 cells; assay type: functional; method in brief: as §1
MCF7 [6] = experiment: Cytotoxicity against human MCF7 cells; assay type: functional; method in brief: as §1
P388 = experiment: Cytotoxicity against mouse P388 cells; assay type: functional; details: read-out: ED50 (the source's name)
Artemia = experiment: Toxicity in brine shrimp; assay type: organism-based; details: in vivo
[7] = read-out: LC50 (the source's name)

SMILES	Activity (HM02)	Activity (HepG2 [1])	Activity (MCF7 [2])	Activity (Priestia megaterium)	Activity (Escherichia coli)	Activity (Microbotryum violaceum)	Activity [3]	Activity (Mycotypha microspora)	Activity ([Chlorella] fusca)	GI50 [4] [mg/L]	TGI [4] [mg/L]	CC50 [4, 7] [mg/L]	GI50 (HepG2 [5]) [mg/L]	TGI (HepG2 [5]) [mg/L]	CC50 (HepG2 [5]; [7]) [mg/L]	GI50 (MCF7 [6]) [mg/L]	TGI (MCF7 [6]) [mg/L]	CC50 (MCF7 [6]; [7]) [mg/L]	EC50 (P388) [mg/L]	Activity (Artemia)
C=C[C@@]1(C)C=C2C(=O)C(O)=C3[C@](C)(C(=O)O)CC[C@@H]4C[C@]34[C@]2(O)C(=O)C1	inactive	inactive	inactive	inactive	inactive	inactive	inactive	inactive	inactive											
C=C(C(=O)O)C(CCCCC(C)O)C(=O)OC (centres undefined)				inactive	inactive	inactive	inactive	inactive	inactive											
C[C@@H]1C=C[C@@H]2C[C@H](CO)CC[C@H]2[C@@H]1C(=O)O				inactive	inactive	inactive	inactive	inactive	inactive											
C=C(C(=O)O)C(CCCCCC)C(=O)O (centres undefined)				inactive	inactive	inactive	inactive	inactive	inactive											
O=C1C(CO)=C[C@H](O)[C@H]2O[C@@H]12				inactive	inactive	inactive	inactive	inactive	inactive	0.7 (≈ 4.48 µM)	1 (≈ 6.4 µM)	> 10	0.75 (≈ 4.8 µM)	4.6 (≈ 29.5 µM)	> 10	0.8 (≈ 5.12 µM)	1.5 (≈ 9.61 µM)	3.6 (≈ 23.1 µM)	0.2 (≈ 1.28 µM)	Toxic
